Test [1] relates to LNCaP. Put plainly: Cytotoxicity against human LNCAP cells. Particulars: read-out: ED50 (the source's name). Type of test: functional. The essentials: (§1)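 Panel of three human cancer lines (Lu1, LNCaP, MCF-7). Cytotoxicity expressed as ED50 in µg/mL.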
The subject of test [2] is MCF7. Description: Cytotoxicity against human MCF7 cells. Type of test: functional. Particulars: read-out: ED50 (the source's name). The essentials:
as §1

Test [3] relates to Lu1. Description: Cytotoxicity against human Lu1 cells. Type of test: functional. The note with it: read-out: ED50 (the source's name). The essentials: as §1
The subject of test [4] is LNCaP. Description: Inhibition of human LNCAP cells propagated in hollow fibers via intraperitoneal site of immunodeficient NCr nu/nu mouse at 10 to 40 mg/kg, ip once daily after 7 days of implantation relative to control. Type of test: functional. Particulars: dose mg/kg 10-40. The essentials:
(§2)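 In vivo hollow fiber model in immunodeficient mice. Fibers loaded with Lu1, LNCaP or MCF-7 cells were implanted subcutaneously or intraperitoneally. Vehicle or drug was given ip once daily at 10, 20 or 40 mg/kg on days 3-6 after implantation. Mice were sacrificed on day 7, and fibers were retrieved and analysed for growth inhibition versus vehicle.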

Test [5] has as its system Lu1. Description: Inhibition of human Lu1 cells propagated in hollow fibers via subcutaneous site of immunodeficient NCr nu/nu mouse at 10 to 40 mg/kg, ip once daily after 7 days of implantation. It counts as functional, organism-based. The essentials: as §2
Test [6] deals with MCF7. Put plainly: Inhibition of human MCF7 cells propagated in hollow fibers via subcutaneous site of immunodeficient NCr nu/nu mouse at 10 to 40 mg/kg, ip once daily after 7 days of implantation. Type of test: functional, organism-based. The essentials: as §2

The record followed here is ChEMBL document CHEMBL1158116, “Prenylated flavonoids from the root bark of Berchemia discolor, a Tanzanian medicinal plant” (2006).

Structures are written as SMILES. Values after ≈ are worked out from the molar mass of the structure shown. Active and inactive are the calls of the source. The calls are words filed in the database; no cut-off is given here. A value given as a limit tells only on which side of the number the result lay.

`COc1ccc([C@]2(O)COc3c(ccc4c3C=CC(C)(C)O4)C2)c(O)c1`: the EC50 in the test on LNCaP [1], in the test on MCF7 [2] and with Lu1 [3] was > 5 µg/mL throughout.
On to `CC1(C)C=Cc2c(c(O)cc3c2OC[C@@H]2c4cc5c(cc4O[C@H]32)OCO5)O1`, for which the EC50 in the test on LNCaP [1], in the test with MCF7 [2] and in the test with Lu1 [3] was > 5 µg/mL throughout.
Regarding `CC1(C)C=Cc2c(cc(O)c3c2OCC(c2cc4c(cc2O)OCO4)C3=O)O1` (racemic) [DISCOLORANONE A], the EC50 in the test on LNCaP [1], in the test on MCF7 [2] and in the test with Lu1 [3] was > 5 µg/mL in each case.
Take `CC1(C)C=Cc2c(cc3c(c2O)C(=O)[C@@H](c2cc4c(cc2O)OCO4)CO3)O1` [(3S)-ISODISCOLORANONE A]: the EC50 with LNCaP [1], with MCF7 [2] and with Lu1 [3] was > 5 µg/mL in each case.
Consider `COc1ccc([C@H]2COc3cc4c(c(O)c3C2=O)C=CC(C)(CCC=C(C)C)O4)c(O)c1O` (stereo partly drawn) [(3S)-ISODISCOLORANONE B], for which the EC50 in the test on LNCaP [1], with MCF7 [2] and in the test on Lu1 [3] was > 5 µg/mL in each case.
Take `C=C(CO)[C@H]1Cc2c(ccc3c2O[C@@H]2COc4cc(OC)c(OC)cc4[C@@H]2C3=O)O1` [AMORPHIGENIN]: the EC50 in the test with LNCaP [1] was 7.9 µg/mL (≈ 19.2 µM); with MCF7 [2] it was > 20 µg/mL; in the test with Lu1 [3], 4.8 µg/mL (≈ 11.7 µM).
Regarding `C=C(CO)[C@H]1Cc2c(ccc3c2O[C@@H]2COc4cc(OC)c(OC)cc4[C@]2(O)C3=O)O1` [DABINOL], the values for the EC50 in the test on LNCaP [1], in the test on MCF7 [2] and in the test on Lu1 [3] were 5.4 µg/mL (≈ 12.7 µM), 13.1 µg/mL (≈ 30.7 µM) and 3.1 µg/mL (≈ 7.27 µM), respectively.
The corresponding values for `COc1ccc([C@H]2COc3c4c(cc(O)c3C2=O)OC(C)(CCC=C(C)C)C=C4)c(O)c1O` (stereo not given in full) [DISCOLORANONE] are 6.4 µg/mL (≈ 14.1 µM), 3.6 µg/mL (≈ 7.96 µM) and 9.6 µg/mL (≈ 21.2 µM).
For `COc1ccc(C2COc3c(ccc4c3C=CC(C)(CCC=C(C)C)O4)C2)c(O)c1` (stereo not given) [HEMINITIDULAN] the same measures were > 5 µg/mL, > 5 µg/mL and > 5 µg/mL.
Regarding `CC1(C)C=Cc2c(ccc3c2OCC2c4cc5c(cc4OC32)OCO5)O1` (stereo not given) [LEIOCARPIN], the EC50 with LNCaP [1], in the test on MCF7 [2] and in the test with Lu1 [3] was > 5 µg/mL in each case.
With `CC1(C)C=Cc2c(c(O)cc3c2OCC(c2cc4c(cc2O)OCO4)C3)O1` (stereo not given) [LEIOCINOL], the EC50 in the test on LNCaP [1], with MCF7 [2] and with Lu1 [3] was > 5 µg/mL each time.
`CC1(C)C=Cc2c(ccc3c2OCC(c2cc4c(cc2O)OCO4)C3)O1` (stereo not given) [LEIOCIN]: the EC50 in the test with LNCaP [1], in the test on MCF7 [2] and in the test on Lu1 [3] was > 5 µg/mL throughout.
For `CC(C)=CCCC1(C)C=Cc2c(ccc3c2OCC(c2cc4c(cc2O)OCO4)C3)O1` (stereo not given) [NITIDULAN], the EC50 with LNCaP [1], with MCF7 [2] and in the test on Lu1 [3] was > 5 µg/mL throughout.
Take `COc1ccc([C@H]2COc3c(ccc4c3C=CC(C)(CCC=C(C)C)O4)C2)c(O)c1O` (stereo not given in full) [NITIDULIN]: the “inhibition (INH)” value in the test on LNCaP [4] was determined as 49%. Moreover, the outcome in the test on Lu1 [5] and with MCF7 [6] was inactive. For the same molecule, the EC50 in the test on LNCaP [1] amounted to 4.1 µg/mL (≈ 9.7 µM); in the test with MCF7 [2], 3.5 µg/mL (≈ 8.28 µM); with Lu1 [3], 4.2 µg/mL (≈ 9.94 µM).
